# High-throughput results deposited in PubChem BioAssay by Johns Hopkins Ion Channel Center.
# TRPC4 potent: positive allosteric modulators of TRPC4, primary screen, cell-based, mouse TRPC4beta, HEK293 mu-opioid, Fluo-4 calcium. DAMGO EC20, Fluo-4 Ca2+ flux; hits give high values. B-score at 10 µM. hit rate 0.42% among 310,000. AID 2227, 2009;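 active means B-score of calcium response area above 5 SD of library B-scores, with initial fluorescence ratio within 5 SD of library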;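 further: B-score of integrated fluorescence ratio over time as area under calcium response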
# Target sequence (Q9QUQ5 whole entry, looked up): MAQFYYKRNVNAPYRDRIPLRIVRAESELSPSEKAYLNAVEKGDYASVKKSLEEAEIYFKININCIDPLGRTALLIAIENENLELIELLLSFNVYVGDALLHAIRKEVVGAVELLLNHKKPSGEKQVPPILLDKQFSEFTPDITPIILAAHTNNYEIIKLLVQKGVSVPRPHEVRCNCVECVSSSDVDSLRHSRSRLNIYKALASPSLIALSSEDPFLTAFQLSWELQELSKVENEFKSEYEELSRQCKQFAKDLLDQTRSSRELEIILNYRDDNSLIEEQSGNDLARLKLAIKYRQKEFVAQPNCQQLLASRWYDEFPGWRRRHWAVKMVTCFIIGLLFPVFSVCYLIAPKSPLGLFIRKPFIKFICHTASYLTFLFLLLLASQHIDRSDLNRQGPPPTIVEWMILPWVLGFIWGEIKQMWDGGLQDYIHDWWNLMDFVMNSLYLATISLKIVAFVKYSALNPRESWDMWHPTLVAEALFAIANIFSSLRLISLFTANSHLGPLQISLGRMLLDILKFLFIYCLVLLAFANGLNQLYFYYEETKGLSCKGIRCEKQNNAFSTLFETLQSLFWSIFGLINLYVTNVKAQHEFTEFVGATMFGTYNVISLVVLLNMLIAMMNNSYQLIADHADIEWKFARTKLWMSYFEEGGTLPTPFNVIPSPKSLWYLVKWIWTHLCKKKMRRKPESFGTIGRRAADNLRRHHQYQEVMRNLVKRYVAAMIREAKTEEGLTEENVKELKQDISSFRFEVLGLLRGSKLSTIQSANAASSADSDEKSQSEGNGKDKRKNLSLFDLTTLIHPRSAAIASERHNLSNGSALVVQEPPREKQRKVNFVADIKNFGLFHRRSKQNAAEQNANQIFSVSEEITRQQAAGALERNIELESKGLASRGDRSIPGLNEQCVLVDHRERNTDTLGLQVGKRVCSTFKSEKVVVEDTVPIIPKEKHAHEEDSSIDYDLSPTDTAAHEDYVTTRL
# TRPC6 act: mouse TRPC6 channel activators, primary screen, cell-based, HEK293, membrane potential dye | AID 2550, 2010 | Short transient receptor potential channel 6 (Mus musculus), Q61143 | B-score at 10 µM | HEK293-TRPC6 membrane potential dye fluorescence; hits give high values | hit rate 0.13% among 310,000;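 active means B-score of the integrated fluorescence ratio above library mean plus 3 SD, and starting fluorescence ratio within library mean plus 5 SD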;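 further: higher score means more depolarization so channel activation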
# TRPC6 inh: mouse TRPC6 channel inhibitors, primary screen, cell-based, HEK293, membrane potential dye; Short transient receptor potential channel 6 (Mus musculus), Q61143; ACh-evoked depolarization; hits give low values; B-score at 10 µM; hit rate 1.1% among 310,000;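 active means B-score under library mean minus 3 SD, initial fluorescence not abnormally high, positive integrated signal ratio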;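 further: B-score derived from integrated fluorescence ratio over the kinetic read; more negative B-score means stronger inhibition of depolarization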
# TRPC4 agonist: activators of mouse TRPC4 channel, primary screen, Fluo4 calcium, HEK293 TRPC4beta/mu-opioid cells; Fluo4 calcium fluorescence; hits give high values; B-score at 10 µM; hit rate 0.49% among 310,000; AID 2237, 2010;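 active means B-score above 5 SD of library B-scores, and initial fluorescence ratio not above library mean plus 5 SD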;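 further: positive B-score marks a calcium rise read as TRPC4 activation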
#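 Material: HEK293 stable line with TRPC4beta plus mu-opioid receptor; technique: Fluo4 calcium-sensitive dye fluorescence, kinetic, 1 Hz baseline; timing: Fluo4 dye loading 45 min at room temperature, 110 s recording; controls: assay buffer as low control, maximal DAMGO as high control; read-out: integrated baseline-normalised fluorescence ratio, converted to per-well B score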
# TRPC4 block: inhibitors of mouse TRPC4 channel, primary screen, Fluo4 calcium, HEK293 TRPC4beta/mu-opioid cells; DAMGO-evoked Fluo4 calcium flux; hits give low values; Short transient receptor potential channel 4 (Mus musculus), Q9QUQ5; B-score at 10 µM; hit rate 0.39% among 300,000;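 active means B-score over 3 SD under the library average, no early fluorescence shift, positive overall ratio signal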
#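 Signal: kinetic Fluo4 fluorescence imaging of calcium influx. Material: stable TRPC4beta/mu-opioid receptor HEK293 cells. Probe or stimulus: DAMGO in two steps, submaximal then maximal.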
# TRPC4 spec 2: mouse TRPC4 off-target activity of TRPC6 inhibitors, second screen. AID 2776. HEK293 TRPC4/MOR, membrane potential dye fluorescence; channel activated by saturating DAMGO dose. inhibition, % at 10 µM. hit rate 42% among 920. shares compounds with TRPC6 inh;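 active means compounds whose fluorescence signal differed from control wells by over 3 SD, either direction, in both duplicate plates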
# TRPC4 spec: mouse TRPC4 modulation by TRPC6 hits, confirmation, selectivity assay for TRPC6 inhibitor project, cell-based, HEK293 TRPC4/mu-opioid, membrane potential dye | shares compounds with TRPC6 inh | activity change, negative = inhibition, % at 10 µM | membrane potential fluorescence | hit rate 61% among 920;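 active means rise or fall in signal beyond 3 SD of buffer-only wells in both replicate plates, either sign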;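 further: integrated kinetic ratio of fluorescence range over baseline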
# HEK293 MPD ctr 2-1: nonspecific membrane potential effects, parental HEK293, confirmation, counter-screen for TRPC6 inhibitor project, cell-based, second counter screen; shares compounds with TRPC6 inh; parental HEK293 membrane potential dye fluorescence; maximal acetylcholine challenge after compound addition; signal change vs control, % at 10 µM; hit rate 31% among 920; AID 2779, 2010;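 active means membrane potential signal moving either way by over 3 SD of the maximum-effect control, in both duplicate plates, meaning non-specific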
# HEK293 MPD ctr-1: membrane potential modulation in parental HEK293, confirmation, counter-screen for TRPC6 inhibitor project, cell-based; shares compounds with TRPC6 inh; hit rate 60% among 920; membrane potential signal change, % at 10 µM; AID 2780, 2010; parental HEK293 membrane potential dye fluorescence;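 active means membrane potential signal shifting up or down by more than 3 SD of buffer-only wells, on both duplicate plates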
# HEK293 MPD ctr-2: parental HEK293 membrane potential modulation, confirmation, counter-screen for TRPC6 modulator project, cell-based | membrane potential signal change, % at 10 µM | shares compounds with TRPC6 inh | hit rate 51% among 2,400 | membrane potential dye fluorescence | AID 488924, 2010;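 active means membrane potential signal moves up or down beyond 5 SD from buffer-only wells, on both duplicate plates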
# HEK293 MPD ctr 2-2: second check of TRPC6 modulator effects in parental HEK293 cells | shares compounds with TRPC6 inh | membrane potential dye fluorescence; after compound, maximal acetylcholine stimulation | inhibition, % at 10 µM | hit rate 14% among 2,400;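 active means membrane potential signal drops by more than 5 SD from the mean control signal, in both duplicate plates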;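 further: plate controls were acetylcholine ECmax control wells for no effect and buffer only wells for full effect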
# TRPC4 ctr mod: TRPC4 modulation by TRPC6 hit compounds, confirmation, selectivity assay for TRPC6 modulator project, cell-based, HEK293 TRPC4/mu-opioid, membrane potential dye, mouse; shares compounds with TRPC6 inh; membrane potential fluorescence; percent change from control (negative = decrease, positive = increase), % at 10 µM; hit rate 69% among 2,400;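 active means membrane potential signal moved up or down beyond 5 SD of buffer control wells, in both duplicate plates, actives on both sides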;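 further: plate controls were assay buffer wells for no effect and DAMGO maximal-effect wells for full effect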
# TRPC4 ctr inh 2: second check of whether TRPC6 modulators also affect mouse TRPC4; inhibition, % at 10 µM; hit rate 55% among 2,400; shares compounds with TRPC6 inh; HEK293 TRPC4/mu-opioid, membrane potential dye fluorescence; stimulated with maximal-effect DAMGO;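 active means drop in membrane potential signal beyond 5 SD of the control wells in both duplicate plates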;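 further: TRPC4 counter screen for TRPC6 hits run under conditions tuned for TRPC6 not TRPC4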
# TRPC6 inh conf: mouse TRPC6 channel inhibitors, confirmation, HEK293 cells, membrane potential dye, duplicate; shares compounds with TRPC6 inh; ACh-evoked depolarization; inhibition, % at 10 µM; hit rate 43% among 3,300;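 active means fluorescence ratio falls more than 5 SD below the full-stimulation control mean, in both duplicate runs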;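 further: integrated fluorescence ratio of peak minus minimum over baseline after agonist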
# TRPC6 act confirm: mouse TRPC6 channel activators, confirmation, HEK293 cells, membrane potential dye, duplicate | shares compounds with TRPC6 inh | HEK293-TRPC6 membrane potential dye fluorescence, FDSS | activation, % at 10 µM | hit rate 11% among 2,800 | AID 488961, 2010;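 active means ratio signal rise beyond 5 SD above unstimulated control wells' mean, seen in both duplicate runs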;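 further: plate controls were buffer EC0 wells for no effect and acetylcholine ECmax response for full effect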
# Active calls of the source: *; i = inactive; x = no result shown; + = active, no number. Only some compounds are listed: those with a hit (about 2.3% of all), similar ones and a draw of the others.
SMILES,TRPC4 potent,TRPC6 act,TRPC6 inh,TRPC4 agonist,TRPC4 block,TRPC6 inh conf,TRPC6 act confirm,others
Cc1ccccc1-c1nc2cc(NC(=O)C3CC3)ccc2o1,i,i,i,i,i,x,x,
COCCNC(=S)Nc1ccc2nc(N3CCOCC3)cc(C)c2c1,i,i,i,i,i,x,x,
Cc1c(Nc2ncccc2C(=O)O)cccc1C(F)(F)F,i,i,i,i,i,x,x,
CCOC(=O)c1c(-c2ccccc2)c2cc(OC)ccc2n1CCCN(C)C,i,i,i,i,i,x,x,
CCCN(CC1CC1)C(=O)CCc1nnc(CCc2c[nH]c3ccccc23)o1,i,i,-6.8*,i,i,i,i,TRPC4 spec 2=i;TRPC4 spec=2.7%*;HEK293 MPD ctr 2-1=i;HEK293 MPD ctr-1=0.9%*
CCc1ccc(OCC(=O)Nc2ccc3[nH]ncc3c2)cc1,i,i,i,i,i,x,x,
Cc1cccc(C(C(=O)NC2CCCCC2)N(Cc2cccnc2)C(=O)c2csnn2)c1 (stereo unspecified),i,i,i,i,i,x,x,
COCCN1C(=O)C(=O)/C(=C(/O)c2ccc(S(=O)(=O)N3CCOCC3)cc2)C1c1cccc(OC)c1 (stereo unspecified),i,i,i,i,i,x,x,
COc1cc2nc(Nc3ccc(C)c(Cl)c3)nc(N)c2cc1OC,i,i,i,i,i,x,x,
CCOc1ccc(Br)cc1C(=O)N/N=C/c1c[nH]c2ccccc12,i,i,i,i,i,x,x,
Cc1cc(C)cc(OCC(=O)OC(C)C(=O)Nc2ccc(Cl)cn2)c1 (stereo unspecified),i,i,i,i,i,x,x,
COC(=O)CCC(=O)Nc1nnc(C(F)(F)F)s1,i,i,i,i,i,x,x,
C=C(C)C(=O)OCC(O)COc1ccc(C(C)(C)c2ccc(OCC(O)COC(=O)C(=C)C)cc2)cc1 (stereo unspecified),i,i,i,i,i,x,x,
COc1ccc(N2CCN(C(=O)Cn3nnc(-c4ccc(OC)c(OC)c4)n3)CC2)cc1,i,i,i,i,i,x,x,
CCN(CC)c1ccc(C=C2C(=O)OC3(CCCCC3)OC2=O)cc1,i,58.8*,i,i,i,i,188.0%*,HEK293 MPD ctr-2=723.5%*;HEK293 MPD ctr 2-2=i;TRPC4 ctr mod=161.5%*;TRPC4 ctr inh 2=i
CCN1CCN(c2nc3c(c(=O)[nH]c(=O)n3C)n2CCCSc2ncccn2)CC1,i,i,-5.41*,i,i,i,i,HEK293 MPD ctr-2=-188.5%*;HEK293 MPD ctr 2-2=i;TRPC4 ctr mod=-22.0%*;TRPC4 ctr inh 2=46.5%*
COc1cc(OC)c2c(-c3ccccc3)cc(=O)oc2c1C(CCN1CCCC(C)C1)c1ccc(N(C)C)cc1 (stereo unspecified),i,i,-5.9*,i,i,40.0%*,i,HEK293 MPD ctr-2=i;HEK293 MPD ctr 2-2=i;TRPC4 ctr mod=i;TRPC4 ctr inh 2=69.0%*
N=c1n(Cc2ccccc2)c2ccccc2n1CC(O)c1ccccc1 (stereo unspecified),i,i,-7.76*,i,i,i,i,TRPC4 spec 2=28.5%*;TRPC4 spec=27.2%*;HEK293 MPD ctr 2-1=i;HEK293 MPD ctr-1=10.4%*
COc1cc(Br)cc2cc(C(=O)OC3CCN(C)CC3)c(=O)oc12,i,i,-12.1*,i,i,i,i,TRPC4 spec 2=72.5%*;TRPC4 spec=-24.7%*;HEK293 MPD ctr 2-1=i;HEK293 MPD ctr-1=-472.5%*
O=C(O)Cc1sc(NC2CCCCC2)nc1-c1ccc(Cl)cc1,i,i,i,i,i,x,x,
Cn1c(O)c(/C=N/NC(=O)c2cc3ccccc3cc2O)c2ccccc21,33*,44.4*,i,105*,i,i,256.0%*,HEK293 MPD ctr-2=+;HEK293 MPD ctr 2-2=i;TRPC4 ctr mod=297.5%*;TRPC4 ctr inh 2=i
CCN(CC)CCNC(=O)c1ccc(NC(=O)c2cccc(S(=O)(=O)Nc3ccc(C)cc3)c2)cc1,i,i,-9.71*,i,i,56.1%*,i,TRPC4 spec 2=i;TRPC4 spec=i;HEK293 MPD ctr 2-1=41.0%*;HEK293 MPD ctr-1=i
CCN(CC(=O)Nc1ccc(NC(C)=O)cc1)C(=O)C1COc2ccccc2O1 (stereo unspecified),i,i,i,i,i,x,x,
OC(CCN1CCCC1)(c1ccccc1)C1CCCCC1 (stereo unspecified),i,i,-8.15*,i,i,79.1%*,x,TRPC4 spec 2=i;TRPC4 spec=24.2%*;HEK293 MPD ctr 2-1=-14.0%*;HEK293 MPD ctr-1=15.3%*
Cc1nc(Nc2ccncc2)c2oc3ccccc3c2n1,i,i,-6.43*,i,i,55.5%*,i,HEK293 MPD ctr-2=106.5%*;HEK293 MPD ctr 2-2=113.0%*;TRPC4 ctr mod=11.0%*;TRPC4 ctr inh 2=i
